Activity calls are given as the source filed them. No cut-off for these calls is given here. Square brackets hold non-standard residues; d marks the D form. Peptide text beside a SMILES is read from it. Dap = NC[C@H](N)C(=O)O
Assays:
[1] = target: Melanocortin receptor 3 (Mus musculus) (UniProt P33033); assay: Agonist activity at mouse melanocortin receptor 3 expressed in HEK293 cells assessed as stimulation of cAMP accumulation at 100 uM incubated for 2 hrs by cAMP Alpha-screen assay relative to control; type: functional, cell-based
Chain of Melanocortin receptor 3 (Mus musculus) (P33033 whole entry): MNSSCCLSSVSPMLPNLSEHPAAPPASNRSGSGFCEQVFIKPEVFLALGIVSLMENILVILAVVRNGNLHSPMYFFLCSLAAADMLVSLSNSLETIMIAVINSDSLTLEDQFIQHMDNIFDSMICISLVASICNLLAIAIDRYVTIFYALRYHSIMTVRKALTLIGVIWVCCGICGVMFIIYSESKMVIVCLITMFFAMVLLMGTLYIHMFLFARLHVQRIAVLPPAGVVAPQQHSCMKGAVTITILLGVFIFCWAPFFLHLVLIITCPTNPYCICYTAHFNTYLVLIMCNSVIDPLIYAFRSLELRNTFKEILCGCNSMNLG

Melanocortin receptor 3 [2] = target: T1, Melanocortin receptor 3 (Mus musculus, UniProt P33033); assay: Antagonist activity at mouse melanocortin receptor 3 expressed in HEK293 cells assessed as inhibition of NDP-MSH-induced cAMP accumulation incubated for 2 hrs by cAMP Alpha-screen assay based Schild analysis; type: functional, cell-based; conditions: read-out: pA2 (converted)
T1 sequence (P33033 whole entry): as above
Procedure, shortened: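 NDP-MSH (10−6 to 10−12) plus antagonist at 10,000, 5,000, 1,000 and 500 nM, 2 h dark at room temperature. AlphaScreen cAMP read after lysis/bead step 2 h. Schild pA2; duplicates, at least three independent experiments.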

[3] = target: Melanocortin receptor 4 (Mus musculus) (UniProt P56450); assay: Agonist activity at mouse melanocortin receptor 4 expressed in HEK293 cells assessed as stimulation of cAMP accumulation at 100 uM incubated for 2 hrs by cAMP Alpha-screen assay relative to control; type: functional, cell-based
Chain of Melanocortin receptor 4 (Mus musculus) (P56450 whole entry): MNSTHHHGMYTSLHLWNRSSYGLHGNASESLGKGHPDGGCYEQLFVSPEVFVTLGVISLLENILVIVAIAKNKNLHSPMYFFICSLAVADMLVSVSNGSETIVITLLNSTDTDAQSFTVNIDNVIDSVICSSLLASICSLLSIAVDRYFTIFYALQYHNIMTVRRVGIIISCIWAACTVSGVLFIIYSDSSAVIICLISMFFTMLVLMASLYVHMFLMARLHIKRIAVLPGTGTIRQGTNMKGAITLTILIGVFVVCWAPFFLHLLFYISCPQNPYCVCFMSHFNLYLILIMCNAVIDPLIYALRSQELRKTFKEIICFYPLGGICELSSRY

[4] = target: Melanocyte-stimulating hormone receptor (Mus musculus) (UniProt Q01727); assay: Ratio of IC50 for MDE6-82-1c to IC50 for test compound for displacement of [125I]-NDP-MSH from mouse melanocortin receptor 1 […] incubated for 1 hr by automatic gamma counting method
Chain of Melanocyte-stimulating hormone receptor (Mus musculus) (Q01727 whole entry, looked up): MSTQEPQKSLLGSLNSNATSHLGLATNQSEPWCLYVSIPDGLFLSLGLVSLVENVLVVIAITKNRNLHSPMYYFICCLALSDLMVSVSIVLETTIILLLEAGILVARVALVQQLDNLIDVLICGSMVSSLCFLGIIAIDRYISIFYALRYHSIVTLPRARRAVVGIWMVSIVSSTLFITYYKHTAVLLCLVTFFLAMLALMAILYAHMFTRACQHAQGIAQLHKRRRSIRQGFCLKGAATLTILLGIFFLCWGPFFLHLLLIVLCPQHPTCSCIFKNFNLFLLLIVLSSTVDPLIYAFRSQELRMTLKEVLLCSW

Melanocortin receptor 5 [5] = target: T2, Melanocortin receptor 5 (Mus musculus, UniProt P41149); assay: Agonist activity at mouse melanocortin receptor 5 expressed in HEK293 cells assessed as stimulation of cAMP accumulation incubated for 2 hrs by cAMP Alpha-screen assay; type: functional, cell-based
T2 sequence (P41149 whole entry): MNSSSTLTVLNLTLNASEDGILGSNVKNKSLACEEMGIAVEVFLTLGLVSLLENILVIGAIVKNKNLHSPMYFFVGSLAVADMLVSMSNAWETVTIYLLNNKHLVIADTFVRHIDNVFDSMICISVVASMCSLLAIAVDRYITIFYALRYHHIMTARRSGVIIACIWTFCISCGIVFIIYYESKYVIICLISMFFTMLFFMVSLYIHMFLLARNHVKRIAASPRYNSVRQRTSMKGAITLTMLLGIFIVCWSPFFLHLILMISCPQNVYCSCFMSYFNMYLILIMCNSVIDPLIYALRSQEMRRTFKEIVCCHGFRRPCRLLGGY

Melanocortin receptor 4 [6] = target: T3, Melanocortin receptor 4 (Homo sapiens, UniProt P32245); assay: Antagonist activity at human melanocortin receptor 4 expressed in HEK293 cells assessed as inhibition of NDP-MSH-induced cAMP accumulation incubated for 2 hrs by cAMP Alpha-screen assay based Schild analysis; type: functional, cell-based; conditions: read-out: pA2 (converted)
T3 sequence (P32245 whole entry): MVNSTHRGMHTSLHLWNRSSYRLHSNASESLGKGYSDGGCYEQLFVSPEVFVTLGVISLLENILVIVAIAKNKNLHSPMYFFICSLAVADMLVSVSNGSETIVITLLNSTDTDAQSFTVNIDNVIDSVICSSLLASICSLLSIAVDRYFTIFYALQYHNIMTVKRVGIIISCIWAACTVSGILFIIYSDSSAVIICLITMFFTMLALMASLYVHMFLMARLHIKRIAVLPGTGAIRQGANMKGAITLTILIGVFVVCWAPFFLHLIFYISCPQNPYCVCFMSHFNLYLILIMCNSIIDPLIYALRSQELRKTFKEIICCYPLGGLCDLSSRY

[7] = target: Melanocortin receptor 4 (Mus musculus) (UniProt P56450); assay: Ratio of IC50 for MDE6-82-1c to IC50 for test compound for displacement of [125I]-NDP-MSH from mouse melanocortin receptor 4 […] incubated for 1 hr by automatic gamma counting method
Melanocortin receptor 5 [8] = target: T2, Melanocortin receptor 5; assay: Displacement of [125I]-NDP-MSH from mouse melanocortin receptor 5 expressed in HEK293 cell mebranes incubated for 1 hr by automatic gamma counting method; type: cell-based
Melanocortin receptor 4 [9] = target: T3, Melanocortin receptor 4; assay: Inverse agonist activity at human melanocortin receptor 4 expressed in HEK293 cells assessed as inhibition of basal cAMP accumulation incubated for 2 hrs by cAMP Alpha-screen assay; type: functional, cell-based
Procedure, shortened: (§1)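 AlphaScreen cAMP assay in stably transfected HEK293 cells, with 10,000 cells/well in IBMX-containing HBSS/HEPES buffer pH 7.4. Peptide alone, up to 100 μM, 2 h at room temperature in the dark, then 2 h lysis/detection. Inverse agonism taken as percent decrease of cAMP from basal, relative to maximal NDP-MSH signal, at 100 μM. Duplicates, three independent experiments.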

[10] = target: Melanocortin receptor 3 (Mus musculus) (UniProt P33033); assay: Ratio of IC50 for MDE6-82-1c to IC50 for test compound for displacement of [125I]-NDP-MSH from mouse melanocortin receptor 3 expressed in HEK293 cell mebranes incubated for 1 hr by automatic gamma counting method
Procedure, shortened: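 Whole stably transfected HEK293 cells (>90% confluent) incubated 1 h at 37°C, 5% CO2, in DMEM with 0.1% BSA. […] Cells washed, lysed with NaOH/Triton X-100, and counted by gamma counter. Specific binding normalized to nonradioactive NDP-MSH. IC50 from duplicates in two experiments (mean ± SD). Fold difference taken against the Dap-containing parent control.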

Melanocortin receptor 4 [11] = target: T4, Melanocortin receptor 4 (Mus musculus, UniProt P56450); assay: Antagonist activity at mouse melanocortin receptor 4 expressed in HEK293 cells assessed as inhibition of NDP-MSH-induced cAMP accumulation incubated for 2 hrs by cAMP Alpha-screen assay based Schild analysis; type: functional, cell-based; conditions: read-out: pA2 (converted)
T4 sequence (P56450 whole entry): as the sequence (P56450 whole entry) above

Melanocortin receptor 4 [12] = target: T3, Melanocortin receptor 4; assay: Ratio of IC50 for MDE6-82-1c to IC50 for test compound for displacement of [125I]-NDP-MSH from human melanocortin receptor 4 […] incubated for 1 hr by automatic gamma counting method; type: cell membranes
Melanocortin receptor 3 [13] = target: T1, Melanocortin receptor 3; assay: Agonist activity at mouse melanocortin receptor 3 expressed in HEK293 cells assessed as stimulation of cAMP accumulation incubated for 2 hrs by cAMP Alpha-screen assay; type: functional, cell-based
[14] = target: Melanocortin receptor 5 (Mus musculus) (UniProt P41149); assay: Ratio of IC50 for MDE6-82-1c to IC50 for test compound for displacement of [125I]-NDP-MSH from mouse melanocortin receptor 5 […] incubated for 1 hr by automatic gamma counting method
Chain of Melanocortin receptor 5 (Mus musculus) (P41149 whole entry): as the sequence (P41149 whole entry) above

[15] = target: Melanocyte-stimulating hormone receptor (Mus musculus) (UniProt Q01727); assay: Agonist activity at mouse melanocortin receptor 1 expressed in HEK293 cells assessed as stimulation of cAMP accumulation at 100 uM incubated for 2 hrs by cAMP Alpha-screen assay relative to control; type: functional, cell-based
Melanocortin receptor 4 [16] = target: T4, Melanocortin receptor 4; assay: Agonist activity at mouse melanocortin receptor 4 expressed in HEK293 cells assessed as stimulation of cAMP accumulation incubated for 2 hrs by cAMP Alpha-screen assay; type: functional, cell-based
[17] = target: Melanocortin receptor 5 (Mus musculus) (UniProt P41149); assay: Ratio of IC50 for MDE6-82-3c to IC50 for test compound for displacement of [125I]-NDP-MSH from mouse melanocortin receptor 5 expressed in HEK293 cell mebranes incubated for 1 hr by automatic gamma counting method
Procedure, shortened: (§2)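 Cells washed, lysed 10 min with 0.1 M NaOH/1% Triton X-100, then gamma-counted. Specific binding defined with unlabelled NDP-MSH and normalized to it. Duplicate wells, two experiments. IC50 by non-linear fit. Fold difference taken relative to the Asn-parent macrocycle control.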

[18] = target: Melanocortin receptor 3 (Mus musculus) (UniProt P33033); assay: Ratio of IC50 for MDE6-82-3c to IC50 for test compound for displacement of [125I]-NDP-MSH from mouse melanocortin receptor 3 expressed in HEK293 cell mebranes incubated for 1 hr by automatic gamma counting method; procedure, shortened: as §2
Melanocortin receptor 4 [19] = target: T3, Melanocortin receptor 4; assay: Ratio of IC50 for MDE6-82-3c to IC50 for test compound for displacement of [125I]-NDP-MSH from human melanocortin receptor 4 expressed in HEK293 cell membranes incubated for 1 hr by automatic gamma counting method; procedure, shortened: as §2
[20] = target: Melanocortin receptor 4 (Mus musculus) (UniProt P56450); assay: Ratio of IC50 for MDE6-82-3c to IC50 for test compound for displacement of [125I]-NDP-MSH from mouse melanocortin receptor 4 expressed in HEK293 cell mebranes incubated for 1 hr by automatic gamma counting method; procedure, shortened: as §2
[21] = target: Melanocyte-stimulating hormone receptor (Mus musculus) (UniProt Q01727); assay: Ratio of IC50 for MDE6-82-3c to IC50 for test compound for displacement of [125I]-NDP-MSH from mouse melanocortin receptor 1 expressed in HEK293 cell mebranes incubated for 1 hr by automatic gamma counting method; procedure, shortened: as §2
[22] = target: T5, Melanocyte-stimulating hormone receptor (Mus musculus, UniProt Q01727); assay: Displacement of [125I]-NDP-MSH from mouse melanocortin receptor 1 expressed in HEK293 cell mebranes incubated for 1 hr by automatic gamma counting method; type: cell-based; procedure, shortened: as §2
T5 sequence (Q01727 whole entry): as the sequence (Q01727 whole entry, looked up) above

[23] = target: T5, Melanocyte-stimulating hormone receptor; assay: Agonist activity at mouse melanocortin receptor 1 expressed in HEK293 cells assessed as stimulation of cAMP accumulation incubated for 2 hrs by cAMP Alpha-screen assay; type: functional, cell-based
Melanocortin receptor 3 [24] = target: T1, Melanocortin receptor 3; assay: Displacement of [125I]-NDP-MSH from mouse melanocortin receptor 3 expressed in HEK293 cell mebranes incubated for 1 hr by automatic gamma counting method; type: cell-based
[25] = target: Melanocortin receptor 5 (Mus musculus) (UniProt P41149); assay: Inverse agonist activity at mouse melanocortin receptor 5 expressed in HEK293 cells assessed as inhibition of basal cAMP accumulation at 100 uM incubated for 2 hrs by cAMP Alpha-screen assay relative to control; type: functional, cell-based; procedure, shortened: as §1

SMILES: C[C@@H]1NC(=O)[C@H](CN)NC(=O)[C@H](Cc2ccccc2)NC(=O)[C@H](Cc2ccccc2)NC(=O)[C@H](CS)NC(=O)[C@@H]2CCCN2C(=O)[C@H]2CCCN2C(=O)[C@H](Cc2ccccc2)NC1=O (cyclo(PCFF[Dap]AF[dP]))
- Activity [1]: 29%
- Kb (Melanocortin receptor 3 [2]): > 10 µM
- Activity [3]: 42%
- Ratio IC50 [4]: 6
- EC50 (Melanocortin receptor 5 [5]): > 100 µM
- Kb (Melanocortin receptor 4 [6]): > 10 µM
- Ratio IC50 [7]: 5200
- IC50 (Melanocortin receptor 5 [8]): > 100 µM
- Activity (Melanocortin receptor 4 [9]): inactive
- Ratio IC50 [10]: 15
- Kb (Melanocortin receptor 4 [11]): > 10 µM
- Ratio IC50 (Melanocortin receptor 4 [12]): 2100

SMILES: C[C@@H]1NC(=O)[C@H](CN)NC(=O)[C@H](Cc2ccccc2)NC(=O)[C@H](Cc2ccccc2)NC(=O)[C@H](Cc2c[nH]cn2)NC(=O)[C@@H]2CCCN2C(=O)[C@H]2CCCN2C(=O)[C@H](Cc2ccccc2)NC1=O (cyclo(PHFF[Dap]AF[dP]))
- Ratio IC50 [4]: 5
- EC50 (Melanocortin receptor 5 [5]): > 100 µM
- EC50 (Melanocortin receptor 3 [13]): > 100 µM
- Ratio IC50 [7]: 500
- Ratio IC50 [14]: 7
- Activity (Melanocortin receptor 4 [9]): inactive
- Activity [15]: 56%
- Ratio IC50 [10]: 5
- EC50 (Melanocortin receptor 4 [16]): > 100 µM
- Ratio IC50 (Melanocortin receptor 4 [12]): 400

SMILES: CC(C)[C@@H]1NC(=O)[C@H](CC(N)=O)NC(=O)[C@H](Cc2ccccc2)NC(=O)[C@H](Cc2ccccc2)NC(=O)[C@H](CCCNC(=N)N)NC(=O)[C@@H]2CCCN2C(=O)[C@H]2CCCN2C(=O)[C@H](Cc2ccccc2)NC1=O (cyclo(PRFFNVF[dP]))
- Ratio IC50 [17]: 2
- Activity [3]: 16%
- Ratio IC50 [18]: 3
- EC50 (Melanocortin receptor 5 [5]): > 100 µM
- Ratio IC50 (Melanocortin receptor 4 [19]): 3
- EC50 (Melanocortin receptor 3 [13]): > 100 µM
- Ratio IC50 [20]: 2
- Activity (Melanocortin receptor 4 [9]): Active
- Activity [15]: 23%
- Ratio IC50 [21]: 2

SMILES: C[C@@H]1NC(=O)[C@H](CC(N)=O)NC(=O)[C@H](Cc2ccccc2)NC(=O)[C@H](Cc2ccc(O)cc2)NC(=O)[C@H](CCCNC(=N)N)NC(=O)[C@@H]2CCCN2C(=O)[C@H]2CCCN2C(=O)[C@H](Cc2ccccc2)NC1=O (cyclo(PRYFNAF[dP]))
- Ratio IC50 (Melanocortin receptor 4 [19]): 2000
- EC50 (Melanocortin receptor 3 [13]): > 100 µM
- Ratio IC50 [20]: 100
- IC50 [22]: > 100 µM
- IC50 (Melanocortin receptor 5 [8]): > 100 µM
- EC50 [23]: > 100 µM
- Activity (Melanocortin receptor 4 [9]): Active
- IC50 (Melanocortin receptor 3 [24]): > 100 µM
- EC50 (Melanocortin receptor 4 [16]): > 100 µM
- inhibition [25]: 35%

SMILES: C[C@@H]1NC(=O)[C@H](CN)NC(=O)[C@H](Cc2ccccc2)NC(=O)[C@H](Cc2ccc(O)cc2)NC(=O)[C@H](CCCNC(=N)N)NC(=O)[C@@H]2CCCN2C(=O)[C@H]2CCCN2C(=O)[C@H](Cc2ccccc2)NC1=O (cyclo(RYF[Dap]AF[dP]P))
- Ratio IC50 [4]: 4
- EC50 (Melanocortin receptor 5 [5]): > 100 µM
- EC50 (Melanocortin receptor 3 [13]): > 100 µM
- Ratio IC50 [7]: 70
- Ratio IC50 [14]: 20
- Activity (Melanocortin receptor 4 [9]): Active
- Activity [15]: 48%
- Ratio IC50 [10]: 9
- EC50 (Melanocortin receptor 4 [16]): > 100 µM
- Ratio IC50 (Melanocortin receptor 4 [12]): 100

Source: ChEMBL document CHEMBL4354837 (J Med Chem, 2020)
